CSC inhib: cancer stem cell viability inhibitors, primary screen, luminescence; cancer stem cell-like cells viability; inhibition, % at 7.5 µM; hit rate 1.1% among 300,000; in the data active = inhibition above about 75%; inconclusive = no clear call, values can overlap the other calls; tested in HMLE shEcad cells
Calb FLC: C. albicans growth inhibition with fluconazole, primary screen, CaCi-2 strain, Alamar Blue fluorescence; growth inhibition, % (no concentration beside the values); hit rate 0.57% among 300,000; C. albicans CaCi-2 (fluconazole-resistant clinical isolate) + fluconazole, 48 h;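 active = growth inhibition above about 58% in most replicates, limit read from the data, passing the limit was not always enough; inconclusive = exactly half the replicates above a set limit; inactive = most replicates below a set limit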;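 also: all wells also contain fluconazole at 8 µg/ml as a sub-toxic cotreatment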
Mdm2 MdmX PPI: inhibitors of human Mdm2-MdmX association, primary screen, cell-based, luminescence, split luciferase, SaOS-2, uHTS; inhibition, % at 8 µM; Protein Mdm4 (Homo sapiens) + E3 ubiquitin-protein ligase Mdm2 (Homo sapiens), …; hit rate 3% among 330,000; SaOS-2 split-luciferase Mdm2/MdmX complementation;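 active = inhibition of at least 50% at 8 µM in the primary screen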
Target sequence (O15151 whole entry, looked up): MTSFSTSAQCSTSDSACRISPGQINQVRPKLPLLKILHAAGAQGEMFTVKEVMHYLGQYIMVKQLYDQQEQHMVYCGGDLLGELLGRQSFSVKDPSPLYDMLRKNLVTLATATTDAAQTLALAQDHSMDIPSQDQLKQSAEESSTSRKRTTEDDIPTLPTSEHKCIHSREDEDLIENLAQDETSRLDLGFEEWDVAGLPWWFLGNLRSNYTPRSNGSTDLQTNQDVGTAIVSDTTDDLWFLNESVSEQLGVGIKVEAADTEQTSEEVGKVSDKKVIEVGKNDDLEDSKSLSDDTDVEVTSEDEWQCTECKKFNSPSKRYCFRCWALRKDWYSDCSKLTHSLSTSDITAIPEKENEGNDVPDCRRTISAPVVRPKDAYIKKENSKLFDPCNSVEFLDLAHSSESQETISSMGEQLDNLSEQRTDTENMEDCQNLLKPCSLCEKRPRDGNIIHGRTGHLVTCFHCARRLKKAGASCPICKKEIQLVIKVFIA
Target sequence (Q00987 whole entry, looked up): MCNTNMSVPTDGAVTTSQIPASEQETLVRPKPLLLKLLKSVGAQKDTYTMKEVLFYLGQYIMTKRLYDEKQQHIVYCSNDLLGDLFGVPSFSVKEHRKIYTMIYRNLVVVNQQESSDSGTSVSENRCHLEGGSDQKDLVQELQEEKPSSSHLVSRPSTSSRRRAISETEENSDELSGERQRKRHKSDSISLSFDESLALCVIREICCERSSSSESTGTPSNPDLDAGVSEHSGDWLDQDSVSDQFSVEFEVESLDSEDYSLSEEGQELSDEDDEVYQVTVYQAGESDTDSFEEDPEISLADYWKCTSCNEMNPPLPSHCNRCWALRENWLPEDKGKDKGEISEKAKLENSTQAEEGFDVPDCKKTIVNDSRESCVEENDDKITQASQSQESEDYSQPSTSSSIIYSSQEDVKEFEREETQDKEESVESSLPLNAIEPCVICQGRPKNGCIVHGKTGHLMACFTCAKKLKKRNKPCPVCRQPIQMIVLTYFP
Beta cell apopt: inhibitors of cytokine-induced beta cell apoptosis, primary screen, luminescence; INS-1E cytokine-induced death, ATP luminescence, 48 h; percent of positive-control rescue, neutral wells zero; protection from apoptosis, % (test concentration not listed); hit rate 0.8% among 300,000;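 active = Every replicate reaches about 75%, or at least half do and their mean reaches it too, limit read from the data; inconclusive = At least half of replicates reach the limit but their mean does not; inactive = Under half of replicates reach the limit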;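 also: higher means more ATP so stronger rescue from cytokine killing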
NLRP3 yeast inh: NALP3 inflammasome inhibitors in reconstituted yeast, primary screen, luminescence, uHTS; Yeast reconstituted NLRP3/ASC/caspase-1, beta-gal luminescence, 24 h; inhibition, % at 10 µM; hit rate 0.39% among 330,000;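 active = inhibition of 50% or more; inactive = inhibition below 50%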
T cruzi repl: inhibitors of intracellular T. cruzi growth, primary screen, luminescence, NIH3T3 host cells | AID 1885, 2009 | hit rate 1.4% among 300,000 | T. cruzi beta-gal in NIH3T3, 90 h | inhibition, % (concentration not given with the values);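 active = mean inhibition across valid replicates above about 55%, limit read from the data; inconclusive = mean below that limit but half or more replicates reach it; inactive = mean below it, under half of replicates reach it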;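 also: signal also drops with host cell toxicity which is not excluded here; higher percent means less beta-gal luminescence so fewer parasites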
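Incubation – ≥90 h infection period, 3 h prior cell attachment · System – NIH/3T3 fibroblasts plus reporter T. cruzi · Doses – compound pinned at 50 nL/well, DMSO · Read-out basis – percent inhibition of parasite-derived β-gal signal · Signal – luminescent β-galactosidase signal after 60 min lysis · Also added – 5000 T. cruzi trypomastigotes/well · Medium – Low-serum DMEM with 2% FBS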
Numbers stand for hits; i = inactive; ? = inconclusive; nt = no result given. Compounds with a hit are over-represented: about 5.3% of the library has one in this group of screens.

SMILES | CSC inhib | Calb FLC | Mdm2 MdmX PPI | Beta cell apopt | NLRP3 yeast inh | T cruzi repl
O=C(O)c1ccc(-c2nc(-c3ccc(Cl)cc3)cs2)cc1 | nt | 91.0 | nt | nt | nt | i
Cc1ccc(NC(=O)c2ccccc2O)cc1 | nt | i | i | i | i | i
O=C1N=c2ccccc2=C1c1c(O)n(-c2cccc(F)c2)[nH]c1=O | 83 | i | nt | i | nt | i
CC(=O)N1CCc2cc(S(=O)(=O)NCCC3=CCCCC3)ccc21 | nt | i | i | 87 | i | i
O=C(c1nc2ncccn2n1)N1CCN(c2ccccc2)CC1 | i | i | i | i | i | i
CCCCNc1c(-c2ccc(SC3CCCCC3)c(OC)c2)nc2ccc(C)cn12 | 101.2 | nt | i | i | i | nt
S=C1NC2(CCCCC2)NN1c1ccccc1 | i | 78 | i | i | i | i
O=C(Nc1cccc(-c2nc3ncccc3o2)c1)c1ccccc1 | i | i | i | i | i | 60
Cn1c(=O)c2[nH]c(N=NNc3ccccc3F)nc2n(C)c1=O | i | i | i | i | i | i
COc1ccc(N2CCN(C(c3cccs3)C(C)NC(=O)C(=O)N3CCCC3)CC2)cc1 (stereo not given) | i | i | i | i | i | i
O=C(Nc1cccc2c1CCCC2)c1ccccc1F | i | i | i | i | i | i
Cc1c(NC(=O)NC(=O)c2ccc(F)cc2)c(=O)n(-c2ccccc2)n1C | i | i | i | i | i | i
COc1ccc(CN(CC2CCC(C(=O)O)CC2)C(=S)Nc2ccc(C)c(Cl)c2)cc1 (stereo not given) | i | i | i | i | i | 58
OCc1nnn(-c2ccccc2)c1CO | i | i | i | i | i | i
CCOc1ccc(NC(=O)c2cc3c(C)nc4ccccc4c3o2)cc1 | i | i | i | i | i | i
CCNC(=S)N1N=C2c3ccccc3CCC2C1c1ccc(F)cc1 (stereo not given) | 81.5 | i | i | i | i | i
Cc1cc(NCc2ccccn2)n2nc(C)c(-c3ccccc3)c2n1 | i | i | i | i | i | nt
Cn1c(CNC(=O)CCNC(=O)c2ccc(Br)cc2)cc(=O)n(C)c1=O | i | nt | i | i | i | i
CCOc1ccc(C2CC(c3cccc(OC)c3)Nc3nc(N)nn32)cc1 (stereo not given) | i | i | i | i | i | i
CC1CCCC2(C1)NC(=S)N(c1ccccc1)N2 (stereo not given) | i | ? | i | i | i | i
Cc1ccc(CN2C(=O)/C(=C\c3ccc(C(=O)NCc4cccnc4)cc3)Oc3ccccc32)cc1 | 108 | i | i | 99 | i | i
CCCCCCSc1cc(-c2nc3ccc(C)cn3c2NCCCC)ccc1OC | 97.3 | nt | i | 83.7 | i | nt
Cc1ccc(OCCn2c(NC(=O)c3ccco3)nc3ccccc32)cc1 | i | nt | i | i | i | i
O=C1c2ccccc2C(=O)c2c(NCCCN(CCO)CCO)cccc21 | nt | i | i | nt | i | ?
Fc1cccc(CCN2CCNC[C@@H]2Cc2ccccc2)c1 | i | i | i | i | i | i
SMILES | CSC inhib | Calb FLC | Mdm2 MdmX PPI | Beta cell apopt | NLRP3 yeast inh | T cruzi repl
Cc1ccc(-c2cn(-c3ccc(SC(F)F)cc3)c3[n+]2CCC3)cc1 | nt | i | i | 82.3 | i | i
CCn1c(=NC(=O)CS(=O)(=O)c2ccc(C)cc2)sc2cccc(OC)c21 | i | i | i | nt | i | 59
Cn1c(=O)c([N+](=O)[O-])c(Cl)c2ccccc21 | nt | i | nt | nt | nt | 88
CC(NC(=O)Cn1ncc(Cl)c(Cl)c1=O)C12CC3CC(CC(C3)C1)C2 (stereo not given) | 116.2 | i | nt | i | nt | i
COc1ccc(S(=O)(=O)N2CCC(C(=O)Nc3cccc(C(C)=O)c3)CC2)cc1C | i | i | i | i | i | i
CC(C)(C)NC(=O)c1nn2c(C(F)(F)F)cc(-c3ccccc3)nc2c1Br | i | i | i | nt | i | i
O=C(Nc1ccccc1)C1=C[C@@H](c2ccc(C(F)(F)F)cc2)C[C@@H](OCc2ccc(CO)cc2)O1 | 79.2 | i | i | i | i | i
O=C(NCC(c1ccco1)N1CCCC1)c1ccc(Cl)c(S(=O)(=O)N2CCc3ccccc32)c1 (stereo not given) | nt | nt | i | 75 | i | nt
COCc1ccc(CN2CCCC(CO)(Cc3ccccc3C)C2)o1 (stereo not given) | i | i | i | i | i | i
COc1cc(SC)ccc1C(=O)OCC(=O)NCCNC(=O)COC(=O)c1ccc(SC)cc1OC | i | i | i | i | i | i
O=C(c1ccc(C(=O)N2CCN(c3ccccc3F)CC2)nc1)N1CCN(c2ccccc2F)CC1 | nt | 95.1 | i | nt | i | i
Cc1cccc(NC(=S)NNC(=O)c2csc(C(C)C)c2)c1 | i | 92 | i | i | i | i
Clc1ccc(CSc2nnnn2-c2ccc3c(c2)OCO3)c(Cl)c1 | 82 | i | i | i | i | i
Cc1ccc(NC(=O)c2cc(S(=O)(=O)NCCC3=CCCCC3)ccc2F)cc1F | i | i | i | 107 | i | i
CCCCn1c(N)c(N(CC(C)C)C(=O)C2CCN(S(=O)(=O)c3ccc(C)cc3C)CC2)c(=O)[nH]c1=O | i | i | i | i | i | i
CCCCCCC[C@@H](C/C=C/CCC(=O)N(C)C/C(=C/Cl)C/C(=C\C(=O)N1C[C@H](O)CC1=O)OC)OC | nt | nt | i | nt | i | nt
N#CC1=C(N)NC(SCc2ccc(Br)cc2)=C(C#N)C12CCCCC2 | i | i | i | i | i | 66
COc1ccc(-c2nc3ccc(Cl)cn3c2NC2CCCCC2)cc1SC1CCCCC1 | nt | nt | i | nt | i | nt
COc1ccc(C(C(=O)NC2CCCCC2)N(C(=O)c2ccco2)c2ccc(-n3cnnn3)c(C)c2)cc1 (stereo not given) | i | i | i | i | i | i
C[C@]12CCC3c4ccc(OCC(=O)O)cc4CCC3C1CCC2=O (stereo not given in full) | i | i | i | i | i | i
CCOC(=O)C1CCN(C(=O)c2ccc(SC)cc2OC)CC1 | nt | i | i | i | i | i
Cc1cc2oc3ccc(NCCCN4CCOCC4)cc3c(=O)c2cc1C | i | i | i | i | i | i
CC1=C(C#N)C(C(F)(F)F)(C(F)(F)F)N=C(c2ccco2)N1 | i | i | i | 101 | i | i
Nc1nonc1-n1nnc(C(=O)N/N=C/c2ccccc2)c1CN1CCc2ccccc21 | nt | i | i | i | i | i
Cc1cc(C)nc(NS(=O)(=O)c2ccc(NC(=O)COc3ccccc3)cc2)n1 | i | 79 | i | i | i | i
O=C(CCCCCn1c(=S)[nH]c2ccc(N3CCOCC3)cc2c1=O)NC1CCN(Cc2ccccc2)CC1 | i | i | i | i | i | 65
Cc1ccccc1NC(=O)CN1C(=O)NC(C)(CCc2ccccc2)C1=O (stereo not given) | i | ? | i | i | i | i
O=C(c1ccc(C(=O)N2CCCc3ccccc32)s1)N1CCCc2ccccc21 | i | 114.3 | i | i | i | i
